Results published in ChEMBL document CHEMBL1151472, “In vitro interactions between tacrolimus and azoles against Candida albicans determined by different methods” (2008).
≈ marks a conversion by molar mass, not a printed value.

Key:
Format in all cases: functional
Candida albicans [1] = experiment: Antimicrobial activity against azole-resistant Candida albicans isolate CA10 assessed as growth at 2 ug/ml after 48 hrs by microdilution checkerboard technique relative to control
Procedure, shortened: (§1)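 Checkerboard microdilution in MOPS-buffered RPMI 1640 (pH 7.0, 2% dextrose). Final ranges: azole 0.125–128 μg/ml (FLC) or 0.008–8 μg/ml (ITR, VRC), tacrolimus 0.002–0.125 μg/ml; solvent 1% in single-drug wells. Inoculum 2.5 × 10^3 CFU/ml, 35°C, 48 h. Growth % = background-subtracted OD492 of each well / drug-free well. Triplicate on different days.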

Candida albicans [2] = experiment: Antimicrobial activity against azole-resistant Candida albicans isolate CA10 assessed as growth at 64 ug/ml after 48 hrs by microdilution checkerboard technique relative to control
Procedure, shortened: (§2)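 CA10 in RPMI 1640 with 2% dextrose and 0.165 M MOPS, pH 7.0. Checkerboard used twofold dilutions, with azole alone in row H and the drug-free growth control in well H1. Final inoculum was 2.5 × 10^3 CFU/ml, incubated 35°C for 48 h, with OD read at 492 nm. Growth % = background-subtracted well OD / drug-free well OD. Run in triplicate on different days.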

Candida albicans [3] = experiment: Antimicrobial activity against azole-susceptible Candida albicans isolate CA14 after 48 hrs by broth microdilution method; details: isolate CA14, 48 h
Procedure, shortened: (§3)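 CLSI M27-A2 broth microdilution was run in RPMI 1640 (pH 7.0, 2% dextrose, 0.165 M MOPS). Inoculum was 2.5 × 10^3 CFU/ml, incubated 35°C for 48 h without shaking. Plates were read visually (0–5 scale) and at OD 492 nm. MIC80 = lowest concentration giving an 80% absorbance decrease vs drug-free control. Triplicate.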

Candida albicans [4] = experiment: Antimicrobial activity against azole-resistant Candida albicans isolate CA10 assessed as growth at 2 ug/ml cotreated with 0.004 ug/ml calcineurin signaling inhibitor tacrolimus after 48 hrs by microdilution checkerboard technique relative to control; design: scale not given: the % may be the effect or the level left; procedure, shortened: as §1
Candida albicans [5] = experiment: Antimicrobial activity against azole-resistant Candida albicans isolate CA10 assessed as growth at 0.125 ug/ml cotreated with 0.125 ug/ml calcineurin signaling inhibitor Tacrolimus after 48 hrs by microdilution checkboard technique relative to control; design: scale not given: the % may be the effect or the level left; procedure, shortened: as §1
Candida albicans [6] = experiment: Antimicrobial activity against azole-resistant Candida albicans isolate CA10 assessed as growth at 2 ug/ml cotreated with 0.016 ug/ml calcineurin signaling inhibitor Tacrolimus after 48 hrs by microdilution checkboard technique relative to control; design: scale not given: the % may be the effect or the level left; procedure, shortened: as §1
Candida albicans [7] = experiment: Antimicrobial activity against azole-resistant Candida albicans isolate CA10 assessed as growth at 64 ug/ml co-treated with 0.016 ug/ml calcineurin signaling inhibitor tacrolimus after 48 hrs by microdilution checkboard technique relative to control; design: scale not given: the % may be the effect or the level left; procedure, shortened: as §2
Candida albicans [8] = experiment: Antimicrobial activity against azole-resistant Candida albicans isolate CA10 assessed as growth at 8 ug/ml cotreated with 0.063 ug/ml calcineurin signaling inhibitor tacrolimus after 48 hrs by microdilution checkerboard technique relative to control; design: scale not given: the % may be the effect or the level left; procedure, shortened: as §2
Candida albicans [9] = experiment: Antimicrobial activity against azole-resistant Candida albicans isolate CA10 assessed as growth at 4 ug/ml cotreated with 0.016 ug/ml calcineurin signaling inhibitor Tacrolimus after 48 hrs by microdilution checkboard technique relative to control; design: scale not given: the % may be the effect or the level left; procedure, shortened: as §2
Candida albicans [10] = experiment: Antimicrobial activity against azole-resistant Candida albicans isolate CA10 assessed as growth at 2 ug/ml cotreated with 0.125 ug/ml calcineurin signaling inhibitor tacrolimus after 48 hrs by microdilution checkerboard technique relative to control; design: scale not given: the % may be the effect or the level left; procedure, shortened: as §1
Candida albicans [11] = experiment: Antimicrobial activity against azole-resistant Candida albicans isolate CA10 assessed as growth at 0.016 ug/ml after 48 hrs by microdilution checkerboard technique relative to control; procedure, shortened: as §1
Candida albicans [12] = experiment: Antimicrobial activity against azole-resistant Candida albicans isolate CA10 assessed as growth at 32 ug/ml cotreated with 0.002 ug/ml calcineurin signaling inhibitor Tacrolimus after 48 hrs by microdilution checkboard technique relative to control; design: scale not given: the % may be the effect or the level left; procedure, shortened: as §2
Candida albicans [13] = experiment: Antimicrobial activity against azole-resistant Candida albicans isolate CA10 assessed as growth at 128 ug/ml after 48 hrs by microdilution checkerboard technique relative to control; procedure, shortened: as §1
Candida albicans [14] = experiment: Antimicrobial activity against azole-resistant Candida albicans isolate CA10 assessed as growth at 16 ug/ml cotreated with 0.008 ug/ml calcineurin signaling inhibitor tacrolimus after 48 hrs by microdilution checkerboard technique relative to control; design: scale not given: the % may be the effect or the level left; procedure, shortened: as §1
Candida albicans [15] = experiment: Antimicrobial activity against azole-resistant Candida albicans isolate CA10 assessed as growth at 0.5 ug/ml after 48 hrs by microdilution checkerboard technique relative to control; procedure, shortened: as §1
Candida albicans [16] = experiment: Antimicrobial activity against azole-resistant Candida albicans isolate CA10 assessed as growth at 128 ug/ml cotreated with 0.125 ug/ml calcineurin signaling inhibitor Tacrolimus after 48 hrs by microdilution checkboard technique relative to control; design: scale not given: the % may be the effect or the level left; procedure, shortened: as §1
Candida albicans [17] = experiment: Antimicrobial activity against azole-resistant Candida albicans isolate CA10 assessed as growth at 0.25 ug/ml after 48 hrs by microdilution checkerboard technique relative to control
Procedure, shortened: (§4)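 Checkerboard microdilution in RPMI 1640 (pH 7.0, 2% dextrose, 0.165 M MOPS). Azole dilutions run along columns and FK506 along rows, at 4× final concentration. Final inoculum 2.5 × 10^3 CFU/ml from Sabouraud-subcultured cells. Incubated 35°C for 48 h; OD read at 492 nm. Background from microorganism-free plates subtracted. Growth % = well OD / drug-free well OD. Triplicate on different days, values averaged.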

Candida albicans [18] = experiment: Antimicrobial activity against azole-resistant Candida albicans isolate CA10 assessed as growth at 2 ug/ml cotreated with 0.063 ug/ml calcineurin signaling inhibitor tacrolimus after 48 hrs by microdilution checkerboard technique relative to control; design: scale not given: the % may be the effect or the level left; procedure, shortened: as §1
Candida albicans [19] = experiment: Antimicrobial activity against azole-resistant Candida albicans isolate CA10 assessed as growth at 64 ug/ml co-treated with 0.002 ug/ml calcineurin signaling inhibitor tacrolimus after 48 hrs by microdilution checkboard technique relative to control; design: scale not given: the % may be the effect or the level left; procedure, shortened: as §2
Candida albicans [20] = experiment: Antimicrobial activity against azole-resistant Candida albicans isolate CA10 assessed as growth at 64 ug/ml co-treated with 0.125 ug/ml calcineurin signaling inhibitor tacrolimus after 48 hrs by microdilution checkboard technique relative to control; design: scale not given: the % may be the effect or the level left; procedure, shortened: as §2
Candida albicans [21] = experiment: Antimicrobial activity against azole-resistant Candida albicans isolate CA10 assessed as growth at 0.031 ug/ml after 48 hrs by microdilution checkerboard technique relative to control; procedure, shortened: as §4
Candida albicans [22] = experiment: Antimicrobial activity against azole-resistant Candida albicans isolate CA15 after 48 hrs by broth microdilution method; details: isolate CA15, 48 h; procedure, shortened: as §3
Candida albicans [23] = experiment: Antimicrobial activity against azole-resistant Candida albicans isolate CA135 after 48 hrs by broth microdilution method; details: isolate CA135, 48 h; procedure, shortened: as §3
Candida albicans [24] = experiment: Antimicrobial activity against azole-susceptible Candida albicans isolate CA14 co-treated with calcineurin signaling inhibitor tacrolimus after 48 hrs by microdilution checkerboard technique; details: isolate CA14, 48 h
Procedure, shortened: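 Checkerboard microdilution in MOPS-buffered RPMI 1640 (pH 7.0, 2% dextrose) with 2.5 × 10^3 CFU/ml for 48 h at 35°C. Final FK506 was 0.002–0.125 μg/ml. Azole finals were FLC 0.125–128 μg/ml, and ITR and VRC 0.008–8 μg/ml. MIC80 is an 80% OD492 decrease vs drug-free control. Interaction was scored by FICI (synergy ≤0.5, antagonism >4) and by ΔE from triplicates.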

Q: `OC(Cn1cncn1)(Cn1cncn1)c1ccc(F)cc1F` [FLUCONAZOLE] was tested. Which Activity (Candida albicans [1]) did it give?
A: 54%

Q: And the Activity (Candida albicans [2])?
A: 48%

Q: And the MIC (Candida albicans [3])?
A: 0.5 µg/mL (≈ 1.63 µM)

Q: And the Activity (Candida albicans [4])?
A: 32%

Q: What about the Activity (Candida albicans [5]) of the same molecule?
A: 25%

Q: And the Activity (Candida albicans [6])?
A: 20%

Q: And the Activity (Candida albicans [7])?
A: 16%

Q: And the Activity (Candida albicans [8])?
A: 12%

Q: And the Activity (Candida albicans [9])?
A: 18%

Q: And the Activity (Candida albicans [10])?
A: 12%

Q: What about the Activity (Candida albicans [11]) of the same molecule?
A: 96%

Q: And the Activity (Candida albicans [12])?
A: 36%

Q: And the Activity (Candida albicans [13])?
A: 48%

Q: And the Activity (Candida albicans [14])?
A: 24%

Q: What about the Activity (Candida albicans [15]) of the same molecule?
A: 53%

Q: What about the Activity (Candida albicans [16]) of the same molecule?
A: 0%

Q: What about the Activity (Candida albicans [17]) of the same molecule?
A: 63%

Q: And the Activity (Candida albicans [18])?
A: 13%

Q: And the Activity (Candida albicans [19])?
A: 28%

Q: And the Activity (Candida albicans [20])?
A: 0%

Q: And the Activity (Candida albicans [21])?
A: 93%

Q: What about the MIC (Candida albicans [22]) of the same molecule?
A: 128 µg/mL (≈ 418 µM)

Q: What about the MIC (Candida albicans [23]) of the same molecule?
A: 64 µg/mL (≈ 209 µM)

Q: What about the MIC (Candida albicans [24]) of the same molecule?
A: 0.25 µg/mL
